Published values pooled from the literature.
Each line is one published result; the experiments were not run side by side.
Target: Mitogen-activated protein kinase 15 (MAPK15, Homo sapiens, UniProt Q8TD08)
One construct used (Q8TD08 1-544): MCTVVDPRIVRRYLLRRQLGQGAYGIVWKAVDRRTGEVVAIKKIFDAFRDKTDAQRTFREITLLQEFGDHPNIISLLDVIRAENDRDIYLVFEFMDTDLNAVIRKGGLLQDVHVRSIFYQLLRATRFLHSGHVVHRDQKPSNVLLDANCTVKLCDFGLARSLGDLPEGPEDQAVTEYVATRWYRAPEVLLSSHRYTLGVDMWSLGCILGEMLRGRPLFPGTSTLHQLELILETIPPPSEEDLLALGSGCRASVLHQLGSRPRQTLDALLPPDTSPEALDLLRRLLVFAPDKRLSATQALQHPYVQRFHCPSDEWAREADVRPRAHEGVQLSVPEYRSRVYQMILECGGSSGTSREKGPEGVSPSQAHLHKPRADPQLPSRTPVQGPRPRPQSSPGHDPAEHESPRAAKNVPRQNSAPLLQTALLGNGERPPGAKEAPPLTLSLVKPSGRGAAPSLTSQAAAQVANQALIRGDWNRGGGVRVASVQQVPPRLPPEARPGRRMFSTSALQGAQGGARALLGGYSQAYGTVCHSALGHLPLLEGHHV

| Compound | assay | setting | remaining binding [%] |
| --- | --- | --- | --- |
| CN(c1nccc(-c2cnn3ncccc23)n1)C1CC1 | binding | 1 µM | 85 |
| O=C(NCCCN1CCOCC1)c1ccc(Nc2nccc(-c3cc4ccccc4s3)n2)cc1 | binding, competition with immobilised ligand | 1 µM | 10 |
| COc1ncc2cc3ccccc3nc2c1C#N | cell-free assay, competition with immobilised ligand | 5 µM | 91 |
| CSc1cccnc1N1CCN(Cc2nc3ccccc3[nH]2)CC1 | cell-free assay, competition with immobilised ligand | 1 µM | 82 |
| C=CC(=O)N1CCC(C(=O)NCC(=O)N2CCN(c3nc(-c4cnc(N)nc4C(F)F)nc(N4CCOCC4)n3)CC2)CC1 | binding, competition with immobilised ligand | 1 µM | 97 |
| CN(C)c1nccc(-c2cnn3ncccc23)n1 | binding | 1 µM | 51 |
| C[C@H](c1ccc(F)cc1)N(Cc1cccc(C(=O)O)c1)C(=O)c1cnc2ccccc2c1 | cell-free assay, competition with immobilised ligand | 1 µM | 93 |
| O=C(NCC1CCOCC1)c1n[nH]cc1NC(=O)c1c(F)cccc1F | binding, competition with immobilised ligand | 1 µM | 79 |
| CN(CCCC(F)(F)F)c1nccc(-c2cnn3ncccc23)n1 | binding | 1 µM | 100 |
| CNC(=O)[C@@H]1CC[C@@H](n2c(-c3ccc4cnccc4c3)nc3ccc(C(=O)NCc4cccc(C(N)=O)c4)cc32)C1 | binding, competition with immobilised ligand | 1 µM | 95 |
| O=C(c1ccc(Nc2nccc(-c3cc4ccccc4s3)n2)cc1)N1CCC(N2CCCC2)CC1 | binding, competition with immobilised ligand | 1 µM | 49 |
| C[C@@H]1CCN(c2nccc(-c3cnn4ncccc34)n2)C1 | binding | 1 µM | 49 |
| COc1cnc(Nc2cccc(S(N)(=O)=O)c2)nc1N1CCN(c2ccccc2)CC1 | binding, competition with immobilised ligand | 1 µM | 100 |
| COc1ccc2cc(OCC3(C(=O)O)CN(C(=O)c4ccc(F)cc4)C3)ccc2c1 | cell-free assay, competition with immobilised ligand | 1 µM | 74 |
| COc1ccnn2ncc(-c3ccnc(N(C)C)n3)c12 | binding | 1 µM | 91 |
| CN([C@@H]1CCc2c(CC(=O)O)c3ccccc3n2C1)S(=O)(=O)c1ccc(F)cc1 | cell-free assay, competition with immobilised ligand | 1 µM | 100 |
| c1cncc(-c2cccc(Nc3nccc(NC4CCCCC4)n3)c2)c1 | binding, competition with immobilised ligand | 10 µM | 62 |
| N[C@H]1CCN(c2nccc(-c3cnn4ncccc34)n2)C1 | binding | 1 µM | 93 |
| CC1=C(C#N)C(c2ccc3c(c2)c(NC(=O)c2ccccc2C)nn3C)C(C#N)=C(C)N1 | cell-free assay, competition with immobilised ligand | 1 µM | 89 |
| C[C@@H](c1ccc(-n2cnc3c(N)ncnc32)cc1)N1CCc2nn(C)c(Cc3ccccc3)c2C1=O | binding, competition with immobilised ligand | 0.1 µM | 88 |
| CS(=O)(=O)N1CCCC(NC(=O)[C@H](CCC2CCCCC2)NC(=O)c2ccc(CNC(=O)c3cnc4ccccn34)cc2)C1 (stereo partly shown) | cell-free assay, competition with immobilised ligand | 0.1 µM | 100 |
| O=C(NCCCN1CCOCC1)c1ccc(Nc2ncc(Cl)c(-c3ccc(Cl)s3)n2)cc1 | binding, competition with immobilised ligand | 1 µM | 1.2 |
